Measurements from ChEMBL document CHEMBL4325822, “Discovery of a tetrazolyl β-carboline with in vitro and in vivo osteoprotective activity under estrogen-deficient conditions” (Medchemcomm, 2018).
Active and inactive are the calls of the source. No cut-off for these calls is given here.

Key:
Calvarial osteoblast [1] = assay: Cytotoxicity against Sprague-Dawley rat calvarial osteoblasts assessed as reduction in cell viability at 0.000001 to 1 uM after 48 hrs by MTT assay; type: cell-based
Procedure, shortened: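 Osteoblasts came from pooled calvaria of 1-2-day-old Sprague-Dawley pups, isolated by sequential dispase/collagenase digestion. Cells were exposed to compound at 1 pM to 1 µM for 48 h, and viability was measured by MTT.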

Calvarial osteoblast [2] = assay: Osteogenic activity in Sprague-Dawley rat calvarial osteoblasts assessed as mineralized nodule formation at 100 pM after 21 days by alizarin red-S staining based colorimetric method; type: functional
Procedure, shortened: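 Osteoblasts at 10,000–15,000 cells/cm² in duplicate plates, 21 days in differentiation medium, medium changed every 48 h. Cells fixed in 4% PFA, stained with alizarin red-S (40 mM, pH 4.5, 30 min) and photographed. Stain extracted with 10% acetic acid, pH brought to 4.5 with ammonium hydroxide, read at 405 nm, normalized to cell number.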

[3] = Increase in OCN mRNA expression in Sprague-Dawley rat calvarial osteoblasts at 100 pM by RT-PCR method relative to control; type: functional, Calvarial osteoblast
Procedure, shortened: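 Primary calvarial osteoblasts were lysed in TRIzol after treatment, and total RNA was extracted. Transcripts were quantified by real-time PCR using the comparative CT (ΔΔCT) method.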

[4] = Antioxidant activity assessed as DPPH radical scavenging activity at 250 ug/ml after 30 mins by spectrophotometric method relative to control; type: functional
Procedure, shortened: (§1)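 The compound was serially diluted from 1000 to 1.95 µg·ml⁻¹ and mixed 1:1 with DPPH in methanol. After 30 min at room temperature, absorbance was read at 517 nm. Scavenging (%) = [(Abc − Abs)/Abc] × 100, where Abc is DPPH without compound.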

[5] = Antioxidant activity assessed as DPPH radical scavenging activity at 1000 ug/ml after 30 mins by spectrophotometric method relative to control; type: functional; procedure, shortened: as §1
[6] = target: I-kappa-B kinase (Rattus norvegicus) (UniProt Q9QY78+G3V926+Q6TMG5); assay: Inhibition of IKK in Sprague-Dawley rat calvarial osteoblasts assessed as reduction in TNFalpha-induced NFkB nuclear translocation at 100 pM after 24 hrs by immunofluorescence assay; type: cell-based; conditions: Calvarial osteoblast
Procedure, shortened: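 Primary rat osteoblasts on chamber slides given TNFα (10 ng·ml⁻¹) for 24 h, with or without treatment. Then 4% PFA fixation, 0.1% Triton X-100, anti-NF-κB overnight, and Cy3 anti-rabbit secondary. Fluorescence imaged at excitation 552 nm, emission 570 nm.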

Rattus norvegicus [7] = assay: Antiosteoporotic activity in Sprague-Dawley rat model of OVX-induced bone loss assessed as protection against microarchitectural deterioration by measuring trabecular separation at 1 mg/kg, po via gavage for 12 weeks by microcomputed tomographic analysis (reference value: 1.31 +/- 0.06 millimeter); type: functional
Procedure, shortened: (§2)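 Adult female Sprague-Dawley rats were ovariectomized and left 12 weeks to become osteopenic. They then received 12 weeks of once-daily oral gavage (1% gum acacia vehicle) or subcutaneous estradiol, five days a week. Femurs were collected at sacrifice and scanned by micro-CT for BMD and trabecular microarchitecture. Ten rats per group; mean ± SEM.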

Rattus norvegicus [8] = assay: Antiosteoporotic activity in Sprague-Dawley rat model of OVX-induced bone loss assessed as protection against microarchitectural deterioration by measuring trabecular number at 5 mg/kg, po via gavage for 12 weeks by microcomputed tomographic analysis (reference value: 0.56 +/- 0.06 /millimeter); type: functional; procedure, shortened: as §2
Rattus norvegicus [9] = assay: Antiosteoporotic activity in Sprague-Dawley rat model of OVX-induced bone loss assessed as protection against microarchitectural deterioration by measuring trabecular separation at 5 mg/kg, po via gavage for 12 weeks by microcomputed tomographic analysis (reference value: 1.31 +/- 0.06 millimeter); type: functional; procedure, shortened: as §2
Rattus norvegicus [10] = assay: Antiosteoporotic activity in Sprague-Dawley rat model of OVX-induced bone loss assessed as bone formation rate at 1 mg/kg, po via gavage for 12 weeks by microcomputed tomographic analysis (reference value: 0.171 +/- 0.005 um3/um2/day); type: functional
Procedure, shortened: (§3)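 Female Sprague-Dawley rats, 10-12 weeks old, ten per group, were ovariectomized and left 12 weeks for osteopenia. They were then dosed once daily by oral gavage for 12 weeks in 1% gum acacia vehicle. The estradiol arm received 100 µg·kg⁻¹ subcutaneously five days a week. Tetracycline and calcein were given intraperitoneally at 20 mg·kg⁻¹ each. Femur cross-sections (50 µm) were imaged by fluorescence microscopy for MAR and BFR.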

Rattus norvegicus [11] = assay: Antiosteoporotic activity in Sprague-Dawley rat model of OVX-induced bone loss assessed as increase in femoral bone strength by measuring energy at 1 mg/kg, po via gavage for 12 weeks by 3 point bending test (reference value: 46.27 +/- 4.36 mJ); type: functional
Rattus norvegicus [12] = assay: Antiosteoporotic activity in Sprague-Dawley rat model of OVX-induced bone loss assessed as mineral apposition rate at 5 mg/kg, po via gavage for 12 weeks by microcomputed tomographic analysis (reference value: 0.169 +/- 0.004 umeter/day); type: functional; procedure, shortened: as §3
Rattus norvegicus [13] = assay: Antiosteoporotic activity in Sprague-Dawley rat model of OVX-induced bone loss assessed as increase in femoral bone strength by measuring energy at 5 mg/kg, po via gavage for 12 weeks by 3 point bending test (reference value: 46.27 +/- 4.36 mJ); type: functional
Rattus norvegicus [14] = assay: Antiosteoporotic activity in Sprague-Dawley rat model of OVX-induced bone loss assessed as increase in femoral bone strength by measuring stiffness at 5 mg/kg, po via gavage for 12 weeks by 3 point bending test (reference value: 122.07 +/- 12.18 N/mm); type: functional
Rattus norvegicus [15] = assay: Upregulation of BMP2 mRNA expression in femur bone of Sprague-Dawley rat model of OVX-induced bone loss at 1 to 5 mg/kg, po via gavage for 12 weeks by qPCR analysis; type: functional, organism-based
Procedure, shortened: (§4)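 Ovariectomized female SD rats, osteopenic after 12 weeks, dosed orally once daily for 12 weeks (1.0 or 5.0 mg·kg⁻¹·day⁻¹, 1% gum acacia vehicle); sham and OVX vehicle groups included. Femurs collected at sacrifice for qRT-PCR, analysed by the ΔΔCT method.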

Rattus norvegicus [16] = assay: Upregulation of Runx2 mRNA expression in femur bone of Sprague-Dawley rat model of OVX-induced bone loss at 1 to 5 mg/kg, po via gavage for 12 weeks by qPCR analysis; type: functional, organism-based; procedure, shortened: as §4
[17] = Hepatotoxicity in Sprague-Dawley rat model of OVX-induced bone loss assessed as morphological changes in liver at 1 to 5 mg/kg, po via gavage for 12 weeks by hematoxylin and eosin staining based assay; type: toxicity, organism-based; conditions: in vivo, 2016 h
Procedure, shortened: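 Liver samples from ovariectomized rats after 12 weeks of treatment were dehydrated in isopropanol, cleared in xylene and paraffin-embedded. Transverse 5 µm sections were stained with hematoxylin and eosin and imaged.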

[18] = Toxicity in Sprague-Dawley rat model of OVX-induced bone loss assessed as uterine weight at 1 mg/kg, po via gavage for 12 weeks (reference value: 0.12 +/- 0.02 g); type: organism-based; conditions: in vivo, 2016 h
[19] = Toxicity in Sprague-Dawley rat model of OVX-induced bone loss assessed as luminal area at 1 mg/kg, po via gavage for 12 weeks (reference value: 0.01 +/- 0.0004 mm2); type: organism-based; conditions: in vivo, 2016 h
[20] = Toxicity in Sprague-Dawley rat model of OVX-induced bone loss assessed as total uterine area at 5 mg/kg, po via gavage for 12 weeks (reference value: 0.11 +/- 0.003 mm2); type: organism-based; conditions: in vivo, 2016 h

With `CCOC(=O)c1cc2c([nH]c3ccccc32)c(C(c2nnnn2C(C)(C)C)N2CCN(C)CC2)n1` (stereo not given) the Activity (Calvarial osteoblast [1]) was “Non-Toxic”, the Activity (Calvarial osteoblast [2]) was 70% and the “fold change (FC)” value [3] was 1.8 - 4.6. The Activity [4] was 37.8%, the Activity [5] was 47.8% and the inhibition [6] was “Active”. For the same compound, the Activity (Rattus norvegicus [7]) was 0.73 mm, the Activity (Rattus norvegicus [8]) was 1.38 /millimeter and the Activity (Rattus norvegicus [9]) was 0.87 mm. The Activity (Rattus norvegicus [10]) was 1.032 um3/um2/day, the Activity (Rattus norvegicus [11]) was 70.55 mJ and the Activity (Rattus norvegicus [12]) was 0.92 micrometer/day. For the same compound, the Activity (Rattus norvegicus [13]) was 60.87 mJ, the Activity (Rattus norvegicus [14]) was 146.6 N/mm and the Activity (Rattus norvegicus [15]) was “Active”. The Activity (Rattus norvegicus [16]) was “Active”, the Activity [17] was “Non-Toxic” and the Activity [18] was 0.13 g. The Activity [19] was 0.012 mm2 and the Activity [20] was 0.13 mm2.
